This is a sample that favours compounds with a hit; in the whole collection about 2.9% have one here.
Apaf-1 inh: blocks human Apaf-1 apoptosome activity. O14727. reconstituted apoptosome caspase-3 activity, DEVD-Rh110 fluorescence. inhibition, % at 20 µM. actives 0.71% (n = 330,000); active = inhibition of at least 40% at 20 µM
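Material: reconstituted apoptosome with Apaf-1, cytochrome c, caspase-9, procaspase-3, dATP / Buffer or medium: pH 7.5 Hepes buffer with CHAPS, BSA, DTT / Also added: cytochrome c with DEVD-Rh110 / Schedule: compound with Apaf-1, dATP, procaspase-3 30 min, then 50 min reaction, room temperature / Technique: rhodamine 110 fluorescence at Ex 480/Em 540 nm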
SENP8 block-1: blocks the human protease SENP8. inhibition, % at 10 µM. purified SENP8, Z-RLRGG-aminoluciferin cleavage, luminescence. actives 1.2% (n = 330,000); in the data active = inhibition above about 50%
Target sequence (Q96LD8 whole entry, looked up): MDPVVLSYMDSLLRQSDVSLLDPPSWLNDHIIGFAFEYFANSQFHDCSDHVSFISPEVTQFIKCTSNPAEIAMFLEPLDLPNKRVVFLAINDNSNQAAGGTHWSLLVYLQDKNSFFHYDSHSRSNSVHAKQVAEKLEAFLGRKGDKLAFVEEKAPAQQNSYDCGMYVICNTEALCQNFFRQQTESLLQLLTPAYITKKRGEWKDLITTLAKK
SENP1 inh: SENP1 (human) catalytic domain inhibition; Q9P0U3; recombinant SENP1 catalytic domain, CyPet-SUMO1-YPet FRET cleavage; inhibition, % at 10 µM; actives 0.21% (n = 360,000); AID 624204;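 active = inhibition at least 30% at 10 µM, raw YFP signal under a set limit, fluorescence ratio 0.5 to 1.5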
Target sequence (Q9P0U3 419-644 limits assumed): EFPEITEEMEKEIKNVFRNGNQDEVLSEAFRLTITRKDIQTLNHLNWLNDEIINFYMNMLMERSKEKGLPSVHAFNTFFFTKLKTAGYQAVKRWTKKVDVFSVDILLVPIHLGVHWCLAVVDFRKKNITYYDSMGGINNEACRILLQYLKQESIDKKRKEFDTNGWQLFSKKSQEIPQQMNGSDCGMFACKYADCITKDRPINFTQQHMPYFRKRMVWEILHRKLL
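Material – human SENP1 catalytic domain · Input – SENP1 enzyme, 20 pM final · Compound dosing – single concentration of 10 µM compound, 0.5% DMSO final · Timing – enzyme reaction for 50 min at room temperature, dark · Measured by – FRET fluorescence in CFP and YFP emission channels · Control set – no-enzyme wells low, DMSO-plus-enzyme wells high control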
SENP8 block-2: inhibitors of human SENP8 protease. recombinant SENP8, Nedd8 substrate fluorescence. inhibition, % at 20 µM. actives 0.64% (n = 360,000). AID 602440; in the data active = inhibition mostly above about 40%, no sharp cut-off; inactive = mostly below about 27%
SENP7 block: SENP7 protease inhibition. AID 434973. Q9BQF6. recombinant SENP7, Z-RLRGG-aminoluciferin luminescence, 40 min. inhibition, % at 5 µM. actives 1.5% (n = 330,000);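 active = inhibition above about 50% at the single test dose, limit read from the data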
SENP6 inh: blocks the human protease SENP6 | Q9GZR1 | Recombinant SENP6 catalytic domain, aminoluciferin luminescence | inhibition, % at 10 µM | actives 1.8% (n = 330,000) | AID 2599;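 active = inhibition above about 50% at the single tested dose, limit read from the data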
SENP8 conf: human SENP8 inhibition, confirmed; Recombinant SENP8, Z-RLRGG-aminoluciferin luminescence, 60 min; shares compounds with SENP7 block; actives 40% (n = 6,200); inhibition, % at 12.5 µM; AID 488912;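 active = mean inhibition across replicates above about 50%, limit read from the data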
SENP6 confirm: human SENP6 inhibition, confirmed; shares compounds with SENP7 block; recombinant SENP6, Z-RLRGG-aminoluciferin luminescence; inhibition, % at 12.5 µM; actives 58% (n = 6,200); AID 488915
SENP7 conf: human SENP7 inhibition, confirmed. AID 488917. actives 69% (n = 6,200). recombinant SENP7, Z-RLRGG-aminoluciferin luminescence, 40 min. shares compounds with SENP7 block. inhibition, % at 12.5 µM
Casp3 select: caspase-3 inhibition (SENP selectivity assay); actives 60% (n = 6,200); inhibition, % at 12.5 µM; shares compounds with SENP7 block; purified caspase-3, Z-DEVD-aminoluciferin luminescence, 60 min;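 active = mean inhibition above about 50%, limit read from the data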
Target sequence (P42574 28-227 limits assumed): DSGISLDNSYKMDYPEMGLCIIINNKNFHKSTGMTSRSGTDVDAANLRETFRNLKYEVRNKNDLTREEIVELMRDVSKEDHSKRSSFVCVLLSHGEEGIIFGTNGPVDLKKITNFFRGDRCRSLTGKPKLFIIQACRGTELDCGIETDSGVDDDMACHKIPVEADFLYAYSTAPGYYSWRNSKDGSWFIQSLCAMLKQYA
SENP luc ctr: counter-screen for SENP inhibitors: luminescence interference | actives 39% (n = 6,200) | shares compounds with SENP7 block | Pre-incubated SENP8/Z-RLRGG-aminoluciferin, luciferase luminescence interference | inhibition, % at 12.5 µM;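 active = mean inhibition above about 50% when retested at one dose, limit read from the data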
Each line names hits and unclear results; the compound was inactive in the other large screens (follow-up assays come after a bar, where shown).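 The calls were made as follows, unless noted: active = mean inhibition above about 50% in the one-dose retest (limit read from the data); inactive = the rest.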

CC(C)(C)C(=O)Nc1ccc(N=Nc2ccccc2)cc1	SENP7 block 64 | SENP8 conf inactive | SENP6 confirm 61 | SENP7 conf 91 | Casp3 select 59 | SENP luc ctr inactive
Oc1ccc(/C=C/c2ccc3cccc(O)c3n2)cc1Br	SENP8 block-1 92.1, SENP7 block 87.9, SENP6 inh 96.8 | SENP8 conf 97.6 | SENP6 confirm 98.2 | SENP7 conf 101.6 | Casp3 select 83.8 | SENP luc ctr 94.3
COc1cc(OC)cc(C(=O)Nc2nc3ccc(S(C)(=O)=O)cc3s2)c1	SENP8 block-1 91, SENP7 block 98, SENP6 inh 86 | SENP8 conf 93 | SENP6 confirm 96 | SENP7 conf 101 | Casp3 select 96 | SENP luc ctr 92
CN1CCN(C2=C(NS(=O)(=O)c3cccs3)C(=O)c3ccccc3C2=O)CC1	none
Cc1cc(Br)ccc1NC(=O)CN1C(=O)C2CC=CCC2C1=O (centres undefined)	none
COc1cc(NC(=O)c2csc3c2CCCC3)ncn1	SENP6 inh 61.1 | SENP8 conf inactive | SENP6 confirm inactive | SENP7 conf inactive | Casp3 select inactive | SENP luc ctr inactive
CC1CC(C)CN(CCCNC(=O)C2CCN(S(=O)(=O)N3CCCCC3)CC2)C1 (centres undefined)	SENP7 block 100.7 | SENP8 conf inactive | SENP6 confirm inactive | SENP7 conf inactive | Casp3 select inactive | SENP luc ctr inactive
O=C(NCCc1ccccc1)c1ccc(=O)oc1	none
COc1cc(OC)c(C(=O)Oc2ccc3c(c2)OCO3)cc1OC	none
C/C(=N\NC(=O)c1ccccc1NC(=O)c1ccc(Cl)cc1)c1ccncc1	SENP8 block-1 89.1, SENP7 block 97.1, SENP6 inh 96.8 | SENP8 conf inactive | SENP6 confirm 96.3 | SENP7 conf 100.6 | Casp3 select 97.7 | SENP luc ctr inactive
COc1cccc2c1nc(C)c1cc(C)oc12	none
COc1cccc(-c2nnc(-c3ccco3)o2)c1	SENP7 block 55, SENP6 inh 67 | SENP8 conf 58 | SENP6 confirm 56 | SENP7 conf 87 | Casp3 select 80 | SENP luc ctr 65
Cc1oc(C(=O)O)cc1COc1cccc2ccccc12	none
COc1cccc2c(=O)c3c([nH]c12)OC(C)(C)C3	none
CCN(CC)C(=O)c1ccc(COc2ccccc2Cl)cc1	none
CC(C)(C)C(=O)O/N=C(\N)c1ccc(Br)cc1	none
O=C(O)c1ccc(-c2nnc(-c3ccccc3)o2)cc1	SENP8 block-1 95.2, SENP7 block 98.4, SENP6 inh 99.0 | SENP8 conf inactive | SENP6 confirm 96.8 | SENP7 conf 101.4 | Casp3 select 96.5 | SENP luc ctr 81.3
CCOC(=O)c1ccc(N2N=C(C)/C(=C/C=C/c3ccco3)C2=O)cc1	none
Cc1ccnc(Nc2nc3ccccc3o2)n1	SENP8 block-1 66.6, SENP7 block 72.9, SENP6 inh 76.7 | SENP8 conf inactive | SENP6 confirm 54.4 | SENP7 conf 88.3 | Casp3 select 90.2 | SENP luc ctr inactive
N/C(=N\OC(=O)c1ccc2ccccc2c1)c1cccc([N+](=O)[O-])c1	none
Nc1ccc(CCc2nc3ccccc3o2)cc1	none
Cc1ccc(-c2nc(-c3ccccn3)no2)cc1	SENP8 block-1 97.6, SENP7 block 98.8, SENP6 inh 99.4 | SENP8 conf inactive | SENP6 confirm 100.7 | SENP7 conf 103.3 | Casp3 select 99.5 | SENP luc ctr 98.7
CCN(CC)c1nc(N)c(C#N)c(CC#N)c1C#N	none
CC1(C(=O)NS(=O)(=O)c2cccc(C#N)c2)CCN1C(=O)CCc1ccccc1 (centres undefined)	none (no result: Apaf-1 inh, SENP8 block-1, SENP7 block, SENP6 inh)
CC(C)=CCC/C(C)=C/CNC(=O)CC1C[C@H](C(=O)N2CCOCC2)[C@@]2(C)c3[nH]c4ccccc4c3CCN2C1=O (some centres undefined)	none
CC1(C)CC(NC(=O)C2CCN(S(=O)(=O)c3cccc(C(F)(F)F)c3)CC2)CC(C)(C)N1	none
CCCCc1ccc(NC(=O)Nc2cccnc2)cc1	SENP8 block-1 50.8, SENP7 block 57.6, SENP6 inh 73.8 | SENP8 conf 63.1 | SENP6 confirm 67.3 | SENP7 conf 84.5 | Casp3 select inactive | SENP luc ctr inactive
COc1ccc(NC(=O)N2CCc3ccccc3C2)c(OC)c1	none
COc1ccc2c(c1)CC/C2=N\OC(=O)c1ccccc1C	SENP8 block-1 72.8, SENP7 block 79.8, SENP6 inh 78.7 | SENP8 conf inactive | SENP6 confirm 82.0 | SENP7 conf 82.9 | Casp3 select 71.6 | SENP luc ctr inactive
CCOc1cc(Cl)c(S(=O)(=O)NCCCN2CCOCC2)cc1Cl	none
CC(=O)Nc1ccc2nc(NC(=O)c3ccco3)sc2c1	SENP7 block 66.3, SENP6 inh 68.3 | SENP8 conf 57.2 | SENP6 confirm 54.3 | SENP7 conf 85.9 | Casp3 select 84.5 | SENP luc ctr inactive
Cc1ccc(CN2CCN(Cc3ccncc3)CC2CCO)o1 (centres undefined)	SENP6 inh 76.2 | SENP8 conf inactive | SENP6 confirm inactive | SENP7 conf inactive | Casp3 select inactive | SENP luc ctr inactive
CC1CCC2(CC1)NC(=O)N(CC(=O)Nc1ccc3[nH]c(=O)[nH]c3c1)C2=O (centres undefined)	none
CN(C)S(=O)(=O)c1cccc(NC(=S)Nc2cc(Cl)cc(Cl)c2)c1	none
O=C(/C=C/Nc1ccc(F)cc1)c1ccco1	SENP8 block-1 74, SENP7 block 69, SENP6 inh 83 | SENP8 conf 84 | SENP6 confirm 82 | SENP7 conf 96 | Casp3 select 89 | SENP luc ctr 79
C/C(=N\NC(=O)c1n[nH]c2c1CCC2)c1cccs1	SENP8 block-1 82, SENP7 block 87, SENP6 inh 87 | SENP8 conf inactive | SENP6 confirm inactive | SENP7 conf inactive | Casp3 select inactive | SENP luc ctr inactive
CN(C)CCCNC(=O)/C(=C/c1ccc(-c2ccc([N+](=O)[O-])cc2)o1)NC(=O)c1ccccc1	none

Screens deposited in PubChem BioAssay by Sanford-Burnham Center for Chemical Genomics.
